Results as given in ChEMBL document CHEMBL1764956, “Inhibitory effects of Mannich bases of heterocyclic chalcones on NO production by activated RAW 264.7 macrophages and superoxide anion generation and elastase release by activated human neutrophils” (Bioorg Med Chem, 2011).

Columns and labels:
Neutrophil [1] = experiment: Inhibition of FMLP/CB-stimulated superoxide anion generation in human neutrophils treated for 5 mins before FMLP and CB challenge for 10 mins and 3 mins respectively by spectrophotometer analysis; type: functional, cell-based
Summary of the method: (§1)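 Human neutrophils in Ca2+-free HBSS pH 7.4 plus 0.5 mg/ml ferricytochrome c and 1 mM Ca2+. Equilibrated 37 °C 2 min, drug 5 min, cytochalasin B (1 µg/ml) 3 min, then 100 nM FMLP 10 min. SOD-inhibitable ferricytochrome c reduction followed at 550 nm with stirring. Mean ± S.E.M., n = 3–4; IC50 = 50% inhibition.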

RAW264.7 [2] = experiment: Inhibition of LPS/IFNgamma-induced NO production in mouse RAW264.7 cells after 24 hrs by Griess reagent method; type: functional, cell-based; details: RAW264.7, 24 h
Summary of the method: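 RAW 264.7 cells grown to confluence in 96-well plates (~200,000 cells/well), then given fresh medium with LPS (1 µg mL-1) plus IFN-γ (50 U mL-1); compounds added together with stimulus. Nitrite in medium read at 24 h: Griess reagent (1% sulfanilamide, 0.1% naphthylenediamine, 5% phosphoric acid), OD550, against sodium nitrite standards made in medium. IC50 = 50% inhibition.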

Neutrophil [3] = experiment: Inhibition of FMLP/CB-stimulated elastase release in human neutrophils treated for 5 mins before FMLP/CB challenge using MeO-Suc-Ala-Ala-Pro-Val-p-nitroanilide as a substrate; type: functional, cell-based
Summary of the method: (§2)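 Human neutrophils (6×10^5/ml) with 100 µM MeO-Suc-Ala-Ala-Pro-Val-p-nitroanilide, equilibrated 37 °C 2 min, drug 5 min, then activated by 100 nM FMLP plus 0.5 µg/ml cytochalasin B. Absorbance at 405 nm monitored continuously. Expressed as % of release in drug-free FMLP/CB control. Mean ± S.E.M., n = 3–4; IC50 = 50% inhibition.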

RAW264.7 [4] = experiment: Cytotoxicity against mouse RAW264.7 cells assessed as cell viability after 4 hrs by MTT assay; type: cell-based; details: RAW264.7, 4 h
Summary of the method: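 RAW 264.7 macrophages (ATCC) grown in DMEM with 10% heat-inactivated FCS and penicillin/streptomycin at 37 °C, 5% CO2, in 96-well plates. Cells incubated with MTT (5 mg mL-1) for 4 h at 37 °C. Formazan dissolved in acid-SDS. Viability taken from mitochondria-dependent MTT reduction.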

Neutrophil [5] = experiment: Inhibition of FLMP-stimulated Ca2+ mobilization in human neutrophils assessed as maximum intracellular Ca2+ concentration at 10 uM treated for 5 mins before stimulation by fluo-3 AM-based spectrofluorometry; type: functional
Summary of the method: (§3)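 Human neutrophils (dextran sedimentation, Ficoll Hypaque, hypotonic erythrocyte lysis; >98% viable) loaded with 2 µM fluo-3 AM, 37 °C, 45 min, washed, 3×10^6 cells/ml in Ca2+-free HBSS. Stimulated with 0.1 µM FMLP with 1 mM Ca2+, 37 °C, stirring; ex 488/em 520 nm. [Ca2+]i = Kd[(F−Fmin)/(Fmax−F)], Fmax with 0.05% Triton X-100, Fmin with 20 mM EGTA. Mean ± SEM.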

Neutrophil [6] = experiment: Inhibition of FMLP/CB-stimulated superoxide anion generation in human neutrophils at 30 uM treated for 5 mins before FMLP and CB challenge for 10 mins and 3 mins respectively by spectrophotometer analysis relative to control; type: functional; summary of the method: as §1
Neutrophil [7] = experiment: Inhibition of FLMP-stimulated Ca2+ mobilization in human neutrophils assessed as time required to decrease half of Ca2+ at 10 uM treated for 5 mins before FLMP challenge by fluo-3 AM-based spectrofluorometry; type: functional, cell-based; summary of the method: as §3
Neutrophil [8] = experiment: Inhibition of FMLP/CB-stimulated elastase release in human neutrophils at 30 uM treated for 5 mins before FMLP/CB challenge using MeO-Suc-Ala-Ala-Pro-Val-p-nitroanilide as a substrate relative to control; type: functional; summary of the method: as §2

| Compound | IC50 (Neutrophil [1]) [µM] | IC50 (RAW264.7 [2]) [nM] | IC50 (Neutrophil [3]) [µM] | IC50 (RAW264.7 [4]) [µM] | Activity (Neutrophil [5]) [nM] | inhibition at 30 µM (Neutrophil [6]) [%] | T1/2 (Neutrophil [7]) [s] | inhibition at 30 µM (Neutrophil [8]) [%] |
| --- | --- | --- | --- | --- | --- | --- | --- | --- |
| Cc1ccsc1/C=C/C(=O)c1ccc(O)c(CN2CCOCC2)c1 | 16.4 | 1390 | 18.2 | – | – | – | – | – |
| COc1cc(O)c(C(=O)/C=C/c2ccccc2)cc1CN1CCOCC1 | 2.86 | 200 | – | 0.19 | – | – | – | – |
| COc1ccc(/C=C/C(=O)c2cccnc2)c(CN2CCCCC2)c1O | 13 | – | 20.1 | – | – | – | – | – |
| Cc1ccsc1/C=C/C(=O)c1cccc(O)c1CN1CCOCC1 | 9.6 | 3390 | 18.6 | 182 | – | – | – | – |
| O=S(=O)(F)Cc1ccccc1 [PHENYLMETHYLSULFONYLFLUORIDE] | – | – | 95 | – | – | – | – | – |
| O=C(/C=C/c1ccccn1)c1ccc(O)c(CN2CCOCC2)c1O | 12.6 | 1730 | 21.2 | 11.4 | – | – | – | – |
| COc1cc(O)c(C(=O)/C=C/c2cccnc2)cc1CN1CCOCC1 | 2.65 | 11800 | 4.52 | 2810 | – | – | – | – |
| COc1ccc(/C=C/C(=O)c2cccc(C)c2)c(CN2CCOCC2)c1O | 3.16 | – | 2.95 | – | – | – | – | – |
| O=C(/C=C/c1cccnc1)c1ccc(CN2CCOCC2)c(O)c1 | 5.96 | 230 | 6.66 | – | – | – | – | – |
| O=C(/C=C/c1ccccc1)c1cccc(O)c1CN1CCOCC1 | 2.81 | 2300 | 5.19 | 9.95 | – | – | – | – |
| COc1ccc(/C=C/C(=O)c2cc(CN3CCOCC3)c(OC)cc2O)cc1 | 5.77 | 3350 | – | 1860 | – | – | – | – |
| O=C(/C=C/c1ccco1)c1ccc(O)c(CN2CCOCC2)c1 | – | 160 | – | 10 | 276.51 | 27.4 | 28.1 | – |
| CC(C)Oc1ccc(C(=O)/C=C/c2cccs2)c(O)c1CN1CCOCC1 | 3.39 | 2210 | – | 34 | – | – | – | – |
| CC(C)Oc1cc(O)c(C(=O)/C=C/c2cccs2)cc1CN1CCOCC1 | 19.4 | 230 | – | 47.7 | – | – | – | – |
| O=C(/C=C/c1ccco1)c1cccc(O)c1CN1CCOCC1 | 18.2 | 2500 | – | 17.2 | – | – | – | 39.7 |
| COc1ccc(C(=O)/C=C/c2ccccn2)c(O)c1CN1CCOCC1 | 0.68 | 1730 | 0.95 | 10.8 | 208.65 | – | 8.43 | – |
| COc1cc(O)c(C(=O)/C=C/c2cccs2)cc1CN1CCOCC1 | 10.2 | 3610 | – | 148 | – | – | – | – |
| O=C(/C=C/c1ccccc1)c1ccc(O)c(CN2CCOCC2)c1 | 16.6 | 15600 | – | 35 | – | – | – | 9.32 |
| CCOc1cc(O)c(C(=O)/C=C/c2ccco2)cc1CN1CCOCC1 | – | 16500 | – | 16.9 | – | 39.9 | – | – |
| Cc1ccc(/C=C/C(=O)c2ccc(O)c(CN3CCOCC3)c2)o1 | 25.6 | 1280 | – | 0.006 | – | – | – | – |
| c1ccc2c(c1)[I+]c1ccccc1-2 [DIPHENYLENEIODONIUM] | 1.02 | – | – | – | – | – | – | – |

| Compound | IC50 (Neutrophil [1]) [µM] | IC50 (RAW264.7 [2]) [nM] | IC50 (Neutrophil [3]) [µM] | IC50 (RAW264.7 [4]) [µM] | Activity (Neutrophil [5]) [nM] | inhibition at 30 µM (Neutrophil [6]) [%] | T1/2 (Neutrophil [7]) [s] | inhibition at 30 µM (Neutrophil [8]) [%] |
| --- | --- | --- | --- | --- | --- | --- | --- | --- |
| CCOc1cc(O)c(C(=O)/C=C/c2ccccn2)cc1CN1CCOCC1 | 0.89 | 15100 | 1.24 | 0.18 | – | – | – | – |
| CCOc1cc(O)c(C(=O)/C=C/c2sccc2C)cc1CN1CCOCC1 | 19.9 | 8130 | – | 2060 | – | – | – | – |
| COc1ccc(/C=C/C(=O)c2ccco2)c(CN2CCCCC2)c1O | 4.18 | – | – | – | – | – | – | – |
| O=C(/C=C/c1ccncc1)c1ccc(O)c(CN2CCOCC2)c1 | 8.85 | 4140 | 13.7 | 111 | – | – | – | – |
| O=C(/C=C/c1ccccn1)c1ccc(CN2CCOCC2)c(O)c1 | 2.63 | 720 | 2.47 | 78 | – | – | – | – |
| CCOc1cc(O)c(C(=O)/C=C/c2cccnc2)cc1CN1CCOCC1 | 2.42 | 15400 | 3.48 | 4.46 | – | – | – | – |
| CCOc1cc(O)c(C(=O)/C=C/c2ccc(C)o2)cc1CN1CCOCC1 | 19.9 | 10500 | – | 91.3 | – | – | – | – |
| COc1ccc(/C=C/C(=O)c2ccc(C)cc2)c(CN2CCOCC2)c1O | 2.76 | – | 6.97 | – | – | – | – | – |
| O=C(/C=C/c1ccccn1)c1ccc(O)c(CN2CCOCC2)c1 | 15.2 | 3410 | 20.9 | 6.56 | – | – | – | – |
| CC(C)=CCOc1ccc(C(=O)/C=C/c2sccc2C)c(O)c1CN1CCOCC1 | – | 930 | – | 11 | – | 21.5 | – | – |
| O=C(/C=C/c1ccncc1)c1ccc(CN2CCOCC2)c(O)c1 | 1.6 | 55 | 2.28 | 110 | – | – | – | – |
| COc1ccccc1OC(=O)CNC(=O)Cc1ccc(C(=O)c2ccc(C)cc2)n1C [AMTOLMETIN GUACIL] | – | 51300 | – | – | – | – | – | – |
| O=C(/C=C/c1ccccn1)c1ccc(CN2CCOCC2)c(O)c1CN1CCOCC1 | 1.66 | 18 | 1.44 | 24.3 | – | – | – | – |
| CCOc1cc(O)c(C(=O)/C=C/c2ccccc2)cc1CN1CCOCC1 | 3.35 | 290 | – | 1.6 | – | – | – | – |
| COc1cc(O)c(C(=O)/C=C/c2ccco2)cc1CN1CCOCC1 | 15.8 | 6060 | – | 1440 | – | – | – | 17.9 |
| O=C(/C=C/c1ccccn1)c1cc(CN2CCOCC2)c(O)c(CN2CCOCC2)c1 | 14.8 | 2520 | 18.9 | 190 | – | – | – | – |
| O=C(/C=C/c1cccs1)c1ccc(O)c(CN2CCOCC2)c1 | 25.4 | 470 | – | 6830 | – | – | – | 19.3 |
| COc1ccc(/C=C/C(=O)c2cccs2)c(CN2CCCCC2)c1O | 8.32 | – | – | – | – | – | – | – |
| O=C(/C=C/c1cccnc1)c1ccc(O)c(CN2CCOCC2)c1 | 23.5 | 820 | – | 53.2 | – | – | – | 20.4 |
| O=C(/C=C/c1cccs1)c1cccc(O)c1CN1CCOCC1 | 10.5 | 2490 | 24.3 | 12.7 | – | – | – | – |
| Cc1ccsc1/C=C/C(=O)c1cc(CN2CCOCC2)c(O)c(CN2CCOCC2)c1 | – | 440 | – | 56.9 | – | 33.8 | – | 15.4 |
